Columns and labels:
Mps1 = settings: cited from earlier work
mammalian cells = settings: cited from earlier work
Aurora B = Aurora B (Homo sapiens, UniProt Q96GD4); assay: Lanthascreen in vitro assay on Aurora B; type: binding; settings: in vitro assays
[1] = test system: Hela S3 cells expressing histone H2B-GFP; assay: Mitotic escape, time-lapse, nocodazole arrest; type: cell-based; settings: nocodazole-arrested cells
Summary of the method: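 Hela S3 cells expressing H2B-GFP were treated with nocodazole with or without test compound. They were imaged in a heated chamber (37°C, 5% CO2), with DIC and GFP frames every 5 min across 5 z-planes. Mitotic exit was scored by nuclear envelope reassembly, counting 150 cells per population.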

U2OS cells [2] = assay: Mitotic escape assay; type: cell-based
[3] = test system: PtK2 cells stably expressing HsMad2-EYFP; assay: Mad2 kinetochore establishment assay; type: cell-based, Potorous tridactylus; settings: 10 µM, NEB to NER
U2OS cells [4] = assay: Intracellular Aurora B kinase activity, immunoblot; type: cell-based; settings: taxol and MG132, mitotic shake-off
Hela S3 or U2OS cells = assay: Centrosome duplication in cycling cells; type: cell-based; settings: 10 µM, 1 or 2 cell doublings
Summary of the method: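 Hela S3 and U2OS cells on 12-mm coverslips were synchronized, then cycled in test compound or DMSO for one or two cell cycles. Mitotic spindles were stained for centrin, α-tubulin and DNA. The percentage of mitotic cells with fewer than 4 centrin dots was scored, counting 135–300 cells per arm. Results are mean ± SD from three independent experiments.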

UTRM10 cells = assay: Centriole overduplication under hydroxyurea; type: cell-based; settings: 10 or 25 µM with hydroxyurea, 48 hours
Summary of the method: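 UTRM10 cells co-treated for 48 h with hydroxyurea (4 mM) plus test compound (10 or 25 µM) or DMSO vehicle. Centrioles were scored by centrin immunostaining, with about 433–485 cells counted per condition. Results are mean ± SD of three independent experiments.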

[5] = test system: U2OS H2B–GFP cells with Plk4 overexpression; assay: Time-lapse of mitosis in cells with extra centrosomes; type: cell-based; settings: extra centrosome containing cells
Summary of the method: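 U2OS H2B–GFP cells with doxycycline-inducible Plk4 were blocked in thymidine for 18 h, then released into doxycycline (2 µg·ml−1) for 10 h. A second 18 h thymidine block followed, then release into medium for 6 h. Cells were treated with 5 µM test compound and imaged by time-lapse at 37°C, 5% CO2.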

[6] = test system: U2OS cells with Plk4 overexpression; assay: Proliferation assay of PLK4-overexpressing U2OS cells; type: cell-based; settings: 48, 72, 96 hours
HCT116 cells [7] = assay: Proliferation assay; type: cell-based
HCT116 cells [8] = assay: Colony outgrowth assay; type: cell-based; settings: 5–10 µM, 10 days
HCT116 cells [9] = assay: PARP cleavage immunoblot; type: cell-based
Summary of the method: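 HCT116 cells in McCoy's 5A with 10% FBS were treated with test compound at a series of concentrations. Lysates were collected at 24, 48 and 72 h and immunoblotted for PARP cleavage.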

hTERT-RPE1 cells = assay: PARP cleavage immunoblot; type: cell-based; settings: 25 µM
MCF10A cells = assay: PARP cleavage immunoblot; type: cell-based; settings: 25 µM
[10] = test system: UTRM10 cells expressing LAP-Mps1 M602Q; assay: pHistone H3 immunoblot in cells expressing inhibitor-resistant Mps1; type: cell-based; settings: thymidine/taxol arrest; VX-680 2 µM

Chain of Aurora B (Q96GD4 whole entry): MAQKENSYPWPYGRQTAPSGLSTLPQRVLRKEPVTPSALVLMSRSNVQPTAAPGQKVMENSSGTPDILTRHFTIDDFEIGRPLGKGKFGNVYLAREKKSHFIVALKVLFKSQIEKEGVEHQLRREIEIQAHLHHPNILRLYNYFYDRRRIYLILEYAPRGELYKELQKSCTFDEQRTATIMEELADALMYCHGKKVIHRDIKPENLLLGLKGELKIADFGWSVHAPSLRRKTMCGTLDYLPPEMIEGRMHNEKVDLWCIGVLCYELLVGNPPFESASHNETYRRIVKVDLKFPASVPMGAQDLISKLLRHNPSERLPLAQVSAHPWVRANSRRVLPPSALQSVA

SMILES | inhibition of Mps1 kinase activity in S. cerevisiae (Mps1) | effectiveness in mammalian cells (mammalian cells) | activity against Aurora B in vitro (Aurora B) | time within which the majority of cells escape mitosis [1] [h] | 4c pHistone H3 negative cells, flow cytometry (U2OS cells [2]; nocodazole-arrested cells) | cyclin B protein levels (U2OS cells [2]; thymidine/nocodazole arrest, 4 hrs inhibitor, reversed by MG132) | less time spent in mitosis versus DMSO [3] | phosphorylation of Aurora B at Thr232 (U2OS cells [4]) | mitotic cells containing less than 4 centrioles, versus vehicle (Hela S3 or U2OS cells) | effect on centriole overduplication (UTRM10 cells) | decrease in time spent in mitosis [5] [fold] | additional cytotoxicity versus parental U2OS [6] | cytotoxic concentrations (HCT116 cells [7]) [µM] | cell viability and clonal survival (HCT116 cells [8]) | onset of PARP cleavage (apoptosis) (HCT116 cells [9]) [h] | apoptosis-associated PARP cleavage (hTERT-RPE1 cells) | apoptosis-associated PARP cleavage (MCF10A cells) | mitotic escape despite LAP-Mps1 M602Q [10] | hyperphosphorylation status of Mps1 (mobility shift) (U2OS cells [4])
O=c1[nH]c2ccc(Br)cc2o1 [cincreasin] | effective | ineffective |  |  |  |  |  |  |  |  |  |  |  |  |  |  |  |  | 
COc1cc(N2CCC(O)CC2)ccc1Nc1cc(Nc2ccccc2S(=O)(=O)C(C)C)c2cc[nH]c2n1 [Mps1-IN-1] |  |  | does not exhibit activity against Aurora B | ≤ 1 | dose-dependent accumulation of 4c pHistone H3 negative cells | dropped with increasing concentration | roughly 40% | dose-dependent reduction | no significant difference | no effect | 4 | no detectable additional cytotoxicity | 5 to 10 | severe loss of cell viability and clonal survival | 48 | little-to-no apoptosis-associated PARP cleavage | little-to-no apoptosis-associated PARP cleavage |  | 
Cc1cc(Nc2cc(N3CCN(C)CC3)nc(Sc3ccc(NC(=O)C4CC4)cc3)n2)n[nH]1 [VX-680] |  |  |  |  |  |  |  | inhibited |  |  |  |  |  |  |  |  |  | still capable of executing an efficient mitotic escape | did not adversely affect

Source: article PMC2857554 (Nature chemical biology, 2010)
